From ChEMBL document CHEMBL2321795, “Solubility-driven optimization of (pyridin-3-yl) benzoxazinyl-oxazolidinones leading to a promising antibacterial agent” (J Med Chem, 2013)
pIC50: −log10 of the molar value. Converted amounts (≈) assume the structure as drawn.

What was measured:
Staphylococcus aureus [1] = test: Antibacterial activity against methicillin-resistant Staphylococcus aureus after 16 hrs by NCCLS agar dilution method; assay type: functional
Outline: (§1)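 Agar dilution MIC. Stocks were 320 μg/mL in 50% aqueous DMSO, 2-fold serially diluted in sterile water, then diluted 10-fold into Mueller–Hinton agar to give 16–0.03125 μg/mL final. Organisms were grown in MH broth at 35 °C for 8 h and adjusted to 0.5 McFarland. They were spotted onto drug-containing plates with a multipoint inoculator and incubated at 35 °C for 16 h. Linezolid was the positive control.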

Staphylococcus aureus [2] = test: Antibacterial activity against methicillin-sensitive Staphylococcus aureus after 16 hrs by NCCLS agar dilution method; assay type: functional; outline: as §1
Enterococcus faecalis [3] = test: Antibacterial activity against Enterococcus faecalis after 16 hrs by NCCLS agar dilution method; assay type: functional
Outline: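 Agar dilution MIC per NCCLS, 6 E. faecalis strains. Stock was 320 μg/mL in 50% water/DMSO, serially 2-fold diluted in sterile water, then 10-fold into Mueller–Hinton agar to give 16–0.03125 μg/mL final. Inocula came from MH broth cultures grown 8 h at 35 °C, adjusted to 0.5 McFarland and spotted by multipoint inoculator. Plates were read after 16 h at 35 °C.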

[4] = tested on: Staphylococcus epidermidis; test: Antibacterial activity against methicillin-sensitive Staphylococcus epidermidis after 16 hrs by NCCLS agar dilution method; assay type: functional; outline: as §1
[5] = tested on: Staphylococcus epidermidis; test: Antibacterial activity against linezolid-resistant Staphylococcus epidermidis after 16 hrs by NCCLS agar dilution method; assay type: functional; outline: as §1
[6] = Cmax in Sprague-Dawley rat at 50 mg/kg, po by LC-MS analysis; assay type: ADME, organism-based; set-up: dose 50 mg/kg, route oral; settings: in vivo
Outline: (§2)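 Rats were dosed orally or by intravenous injection. For prodrugs, all parameters were based on the active parent antibacterial detected in plasma, and each prodrug dose was also given as an equivalent parent dose. Parameters were Cmax, Tmax, elimination T1/2, AUC from the concentration–time curve, clearance and oral bioavailability F.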

[7] = Elimination half life in Sprague-Dawley rat at 50 mg/kg, po by LC-MS analysis; assay type: ADME, organism-based; set-up: dose 50 mg/kg, route oral; settings: in vivo, read-out: beta t1/2 (converted); outline: as §2
[8] = AUC in Sprague-Dawley rat at 50 mg/kg, po by LC-MS analysis; assay type: ADME, organism-based; set-up: dose 50 mg/kg, route oral; settings: plasma; outline: as §2
[9] = Tmax in Sprague-Dawley rat at 50 mg/kg, po by LC-MS analysis; assay type: ADME, organism-based; set-up: dose 50 mg/kg, route oral; settings: in vivo; outline: as §2
Enterococcus faecalis [10] = test: Antibacterial activity against linezolid-resistant Enterococcus faecalis after 16 hrs by NCCLS agar dilution method; assay type: functional; outline: as §1
Staphylococcus aureus [11] = test: Antibacterial activity against Staphylococcus aureus ATCC 29213 after 16 hrs by NCCLS agar dilution method; assay type: functional; settings: ATCC 29213, 16 h; outline: as §1
Enterococcus faecium = test: Antibacterial activity against linezolid-resistant Enterococcus faecium after 16 hrs by NCCLS agar dilution method; assay type: functional; outline: as §1
[12] = tested on: Staphylococcus epidermidis; test: Antibacterial activity against methicillin-resistant Staphylococcus epidermidis after 16 hrs by NCCLS agar dilution method; assay type: functional; outline: as §1
Streptococcus pneumoniae = test: Antibacterial activity against penicillin-resistant Streptococcus pneumoniae after 16 hrs by NCCLS agar dilution method; assay type: functional; outline: as §1
Staphylococcus aureus [13] = test: Antibacterial activity against linezolid-resistant Staphylococcus aureus after 16 hrs by NCCLS agar dilution method; assay type: functional; outline: as §1
hERG (KCNH2) = hERG (KCNH2) (Homo sapiens, UniProt Q12809); test: Inhibition of human ERG at 30 uM relative to control
[14] = Cmax in Sprague-Dawley rat at 10 mg/kg, po by LC-MS analysis; assay type: ADME, organism-based; set-up: dose 10 mg/kg, route oral; settings: in vivo; outline: as §2
[15] = Oral bioavailability in Sprague-Dawley rat at 10 mg/kg; assay type: ADME, organism-based; settings: Sprague-Dawley, in vivo; outline: as §2
[16] = Tmax in Sprague-Dawley rat at 10 mg/kg, po by LC-MS analysis; assay type: ADME, organism-based; set-up: dose 10 mg/kg, route oral; settings: in vivo; outline: as §2
[17] = Clearance in Sprague-Dawley rat at 10 mg/kg, iv by LC-MS analysis; assay type: ADME, organism-based; set-up: dose 10 mg/kg, route intravenous; settings: in vivo; outline: as §2
[18] = Elimination half life in Sprague-Dawley rat at 10 mg/kg, po by LC-MS analysis; assay type: ADME, organism-based; set-up: dose 10 mg/kg, route oral; settings: in vivo, read-out: beta t1/2 (converted); outline: as §2
[19] = AUC in Sprague-Dawley rat at 10 mg/kg, iv by LC-MS analysis; assay type: ADME, organism-based; set-up: dose 10 mg/kg, route intravenous; settings: plasma
Outline: (§3)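 Rats dosed orally or by intravenous injection. AUC is the area under the plasma concentration–time curve. For the prodrug entries, all PK values were based on the amount of the active parent antibacterial detected, not the administered prodrug.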

[20] = Elimination half life in Sprague-Dawley rat at 10 mg/kg, iv by LC-MS analysis; assay type: ADME, organism-based; set-up: dose 10 mg/kg, route intravenous; settings: in vivo, read-out: beta t1/2 (converted); outline: as §2
[21] = AUC in Sprague-Dawley rat at 10 mg/kg, po by LC-MS analysis; assay type: ADME, organism-based, Plasma; set-up: dose 10 mg/kg, route oral; settings: Sprague-Dawley, plasma; outline: as §2
[22] = Elimination half life in Sprague-Dawley rat at 15 mg/kg, po by LC-MS analysis; assay type: ADME, organism-based; set-up: dose 15 mg/kg, route oral; settings: in vivo, read-out: beta t1/2 (converted); outline: as §2
[23] = Cmax in Sprague-Dawley rat at 15 mg/kg, po by LC-MS analysis; assay type: ADME, organism-based; set-up: dose 15 mg/kg, route oral; settings: in vivo; outline: as §2
[24] = Oral bioavailability in Sprague-Dawley rat at 15 mg/kg; assay type: ADME, organism-based; settings: in vivo; outline: as §2
[25] = Tmax in Sprague-Dawley rat at 15 mg/kg, po by LC-MS analysis; assay type: ADME, organism-based; set-up: dose 15 mg/kg, route oral; settings: in vivo; outline: as §2
[26] = AUC in Sprague-Dawley rat at 15 mg/kg, po by LC-MS analysis; assay type: ADME, organism-based; set-up: dose 15 mg/kg, route oral; settings: plasma; outline: as §3
Staphylococcus aureus [27] = test: Antibacterial activity against methicillin-sensitive Staphylococcus aureus ATCC 19636 infected in po dosed systemic infection mouse model administered 1 hr post infection measured after 48 hrs; assay type: functional; settings: ATCC 19636, po
Outline: (§4)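 Female ICR mice weighing 20–22 g, six per group, received 0.5 mL of 10⁷–10⁸ CFU/mL S. aureus intraperitoneally as a lethal systemic challenge. Dosing was oral or intravenous 1 h post-infection at 2.5, 5, 10 and 20 mg/kg, with linezolid as comparator.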

Staphylococcus aureus [28] = test: Antibacterial activity against methicillin-resistant Staphylococcus aureus ATCC 33591 infected in po dosed systemic infection mouse model administered 1 hr post infection measured after 24 hrs; assay type: functional; settings: ATCC 33591, po
Outline: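 Female ICR mice, 23–25 g, made neutropenic with cyclophosphamide ip, 150 mg/kg 4 days and 100 mg/kg 2 days before infection. Infected ip with about 0.5 mL of 10⁶ CFU/mL MRSA. Oral dosing 1 h post-infection at 5, 10, 20 and 40 mg/kg, with linezolid as control. ED₅₀ (dose treating 50% of infections) by Reed–Muench and Hill equation, 24 h after treatment.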

Staphylococcus aureus [29] = test: Antibacterial activity against methicillin-sensitive Staphylococcus aureus ATCC 19636 infected in iv dosed systemic infection mouse model administered 1 hr post infection measured after 48 hrs; assay type: functional; settings: ATCC 19636, iv; outline: as §4
[30] = Mean resident time in Staphylococcus aureus systemic infection mouse model at 2.5 to 20 mg/kg, iv; assay type: ADME, organism-based; set-up: dose 2.5-20 mg/kg, route intravenous; settings: in vivo
[31] = Aqueous solubility of the compound; settings: aqueous (not further specified)
[32] = target: Voltage-gated inwardly rectifying potassium channel KCNH2 (Homo sapiens, UniProt Q12809)
Chain of Voltage-gated inwardly rectifying potassium channel KCNH2 (Q12809 whole entry): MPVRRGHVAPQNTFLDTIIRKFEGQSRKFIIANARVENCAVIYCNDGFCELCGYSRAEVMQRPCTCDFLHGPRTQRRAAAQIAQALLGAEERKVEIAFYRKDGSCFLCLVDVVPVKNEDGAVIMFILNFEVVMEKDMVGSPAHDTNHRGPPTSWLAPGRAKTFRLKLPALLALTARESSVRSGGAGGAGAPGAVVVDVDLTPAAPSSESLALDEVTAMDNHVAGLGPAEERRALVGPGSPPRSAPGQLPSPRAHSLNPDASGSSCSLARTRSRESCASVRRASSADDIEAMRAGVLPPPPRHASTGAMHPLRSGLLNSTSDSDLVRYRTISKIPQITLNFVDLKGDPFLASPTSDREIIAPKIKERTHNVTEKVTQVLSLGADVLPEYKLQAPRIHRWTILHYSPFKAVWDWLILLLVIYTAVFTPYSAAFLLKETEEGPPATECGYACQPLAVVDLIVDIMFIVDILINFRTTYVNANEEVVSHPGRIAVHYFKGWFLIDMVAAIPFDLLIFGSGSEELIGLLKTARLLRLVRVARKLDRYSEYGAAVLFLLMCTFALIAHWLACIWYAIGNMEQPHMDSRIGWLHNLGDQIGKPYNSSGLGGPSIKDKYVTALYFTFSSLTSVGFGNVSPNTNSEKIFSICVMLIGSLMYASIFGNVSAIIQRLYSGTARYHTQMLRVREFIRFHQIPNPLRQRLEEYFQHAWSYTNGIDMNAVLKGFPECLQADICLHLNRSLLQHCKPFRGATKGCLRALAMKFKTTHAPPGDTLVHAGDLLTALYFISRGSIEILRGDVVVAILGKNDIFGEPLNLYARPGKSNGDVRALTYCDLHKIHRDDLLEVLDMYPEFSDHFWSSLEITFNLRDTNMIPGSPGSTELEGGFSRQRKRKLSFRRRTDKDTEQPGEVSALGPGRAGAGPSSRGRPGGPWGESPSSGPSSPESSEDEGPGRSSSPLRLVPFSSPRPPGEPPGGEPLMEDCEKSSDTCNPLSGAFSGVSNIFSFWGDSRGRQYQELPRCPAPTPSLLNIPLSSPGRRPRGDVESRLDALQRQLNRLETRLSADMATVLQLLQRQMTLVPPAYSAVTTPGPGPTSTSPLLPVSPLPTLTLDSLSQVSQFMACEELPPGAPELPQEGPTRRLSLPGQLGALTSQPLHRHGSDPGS

Chain of hERG (KCNH2) (Q12809 whole entry): as above

SMILES | MIC (Staphylococcus aureus [1]) [µg/mL] | MIC (Staphylococcus aureus [2]) [µg/mL] | MIC (Enterococcus faecalis [3]) [µg/mL] | MIC [4] [µg/mL] | MIC [5] [µg/mL] | MIC (Enterococcus faecalis [10]) [µg/mL] | MIC (Staphylococcus aureus [11]) [µg/mL] | MIC (Enterococcus faecium) [µg/mL] | MIC [12] [µg/mL] | MIC (Streptococcus pneumoniae) [µg/mL] | MIC (Staphylococcus aureus [13]) [µg/mL] | Cmax [14] [ng/mL] | Tmax [16] [h] | clearance [17] [mL/min/kg] | half-life [18] [h] | AUC [19] [ng·h/mL] | half-life [20] [h] | AUC [21] [ng·h/mL] | solubility [31] [mg/mL] | also measured
N#Cc1ccc(-c2ccc3c(c2)OC[C@H]2[C@H](CO)OC(=O)N32)cn1 | 0.25 (≈ 0.773 µM) | 0.25 (≈ 0.773 µM) | 1 (≈ 3.09 µM) | 0.25 (≈ 0.773 µM) | 4 (≈ 12.4 µM) | 2 (≈ 6.19 µM) | 0.25 (≈ 0.773 µM) | 2 (≈ 6.19 µM) | 0.125 (≈ 0.387 µM) | 0.25 (≈ 0.773 µM) | 4 (≈ 12.4 µM) |  |  |  |  |  |  |  |  | Cmax [6]: 3020 ng/mL; half-life [7]: 4.69 h; AUC [8]: 33400 ng·h/mL; Tmax [9]: 4.5 h
C[C@@H](O)C(=O)c1ccc(-c2ccc3c(c2)OC[C@H]2[C@H](CO)OC(=O)N32)cn1 | 0.125 (≈ 0.338 µM) | 0.25 (≈ 0.675 µM) | 1 (≈ 2.7 µM) | 0.125 (≈ 0.338 µM) | 4 (≈ 10.8 µM) | 4 (≈ 10.8 µM) | 0.25 (≈ 0.675 µM) | 4 (≈ 10.8 µM) | 0.125 (≈ 0.338 µM) | 0.25 (≈ 0.675 µM) | 8 (≈ 21.6 µM) |  |  |  |  |  |  |  |  | inhibition at 30 µM (hERG (KCNH2)): 18.4%
CN1C[C@@H](c2ccc(-c3ccc4c(c3)OC[C@H]3[C@H](COP(=O)(O)O)OC(=O)N43)cn2)OC1=O.N=C(N)NCCC[C@H](N)C(=O)O.N=C(N)NCCC[C@H](N)C(=O)O |  |  |  |  |  |  |  |  |  |  |  | 170 | 0.38 | 56.2 | 3.88 | 1440 | 9.43 | 523 |  | bioavailability [15]: 34.8%
N=C(N)NCCC[C@H](N)C(=O)O.N=C(N)NCCC[C@H](N)C(=O)O.O=C1OC(COP(=O)(O)O)CN1c1ccc(-c2ccc3c(c2)OC[C@H]2[C@H](CO)OC(=O)N32)cn1 (some centres not stated) |  |  |  |  |  |  |  |  |  |  |  |  |  | 46.3 |  | 1800 | 0.26 |  |  | half-life [22]: 1.45 h; Cmax [23]: 416 ng/mL; bioavailability [24]: 32.6%; Tmax [25]: 0.25 h; AUC [26]: 914 ng·h/mL
CN1C[C@@H](c2ccc(-c3ccc4c(c3)OC[C@H]3[C@H](COP(=O)([O-])[O-])OC(=O)N43)cn2)OC1=O.[Na+].[Na+] |  |  |  |  |  |  |  |  |  |  |  | 524 | 0.44 | 40.3 | 4.61 | 3160 | 4.88 | 1660 | 227 | ED50 (Staphylococcus aureus [27]): 6.65 mg/kg; ED50 (Staphylococcus aureus [28]): 5 mg/kg; bioavailability [15]: 52.5%; ED50 (Staphylococcus aureus [29]): 14.2 mg/kg; MRT [30]: 1.25 h
O=C1OCCN1c1ccc(-c2ccc3c(c2)OC[C@H]2[C@H](CO)OC(=O)N32)cn1 | 0.5 (≈ 1.3 µM) | 0.5 (≈ 1.3 µM) | 1 (≈ 2.61 µM) | 0.5 (≈ 1.3 µM) | 2 (≈ 5.22 µM) | 4 (≈ 10.4 µM) | 0.5 (≈ 1.3 µM) | 4 (≈ 10.4 µM) | 0.5 (≈ 1.3 µM) | 0.5 (≈ 1.3 µM) | 16 (≈ 41.7 µM) |  |  |  |  |  |  |  |  | 
O=C1OC(COP(=O)([O-])[O-])CN1c1ccc(-c2ccc3c(c2)OC[C@H]2[C@H](CO)OC(=O)N32)cn1.[Na+].[Na+] (some centres not stated) |  |  |  |  |  |  |  |  |  |  |  |  |  | 33.8 |  | 4000 | 1 |  | 534 | half-life [22]: 1.61 h; Cmax [23]: 650 ng/mL; bioavailability [24]: 19.7%; Tmax [25]: 0.25 h; AUC [26]: 1230 ng·h/mL
N#Cc1ccc(-c2ccc3c(c2)OC[C@H]2[C@H](COP(=O)([O-])[O-])OC(=O)N32)cn1.[Na+].[Na+] |  |  |  |  |  |  |  |  |  |  |  | 15.2 | 1.31 |  | 3.17 |  |  | 81.1 | 15 | 
CC(=O)NC[C@H]1CN(c2ccc(N3CCOCC3)c(F)c2)C(=O)O1 [LINEZOLID] | 1 (≈ 2.96 µM) | 1 (≈ 2.96 µM) |  | 1 (≈ 2.96 µM) | 8 (≈ 23.7 µM) |  | 1 (≈ 2.96 µM) | 16 (≈ 47.4 µM) | 2 (≈ 5.93 µM) |  | > 8 |  |  |  |  |  |  |  |  | ED50 (Staphylococcus aureus [27]): 8.28 mg/kg; ED50 (Staphylococcus aureus [29]): 7.07 mg/kg
CC(=O)NC[C@@H]1OC(=O)N2c3ccc(-c4ccc(C#N)nc4)cc3OC[C@@H]12 |  |  |  |  |  |  |  |  |  |  |  |  |  |  |  |  |  |  |  | pIC50 [32]: 5.56
